Measurements taken from ChEMBL document CHEMBL4689842, “EUbOPEN Chemogenomics Library wave 1” (2021).

Tested on: HEK-293T
Assay: Multiplex assay against HEK293T;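 for Population Tubulin-Different-Phenotype (%): share of the cells with healthy nuclei that show this phenotype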
Format: toxicity, cell-based
Details: human
Outline: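 Per cents of healthy-nucleus cells form the tubulin, mitochondrial-mass and membrane-permeability phenotype values. Live cells were stained at seeding with Hoechst33342, BioTracker Green Microtubule Cytoskeleton Dye, MitoTracker Red and Annexin V Alexa Fluor 680. After compound addition they were imaged on a CQ1 microscope at 37°C and 5% CO2, and CellPathfinder machine-learning gating split them into Hoechst high-intensity objects or normal cells, normal cells into healthy, pyknosed or fragmented nuclei, and pyknosed cells into mitotic or apoptotic.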

[1] = 12 h, 1 µM, compound concentration 1 uM, replicate 1
[2] = 12 h, 1 µM, compound concentration 1 uM, replicate 2
[3] = 12 h, 10 µM, compound concentration 10 uM, replicate 1
[4] = 12 h, 10 µM, compound concentration 10 uM, replicate 2
[5] = 24 h, 1 µM, compound concentration 1 uM, replicate 1
[6] = 24 h, 1 µM, compound concentration 1 uM, replicate 2
[7] = 24 h, 10 µM, compound concentration 10 uM, replicate 1
[8] = 24 h, 10 µM, compound concentration 10 uM, replicate 2
[9] = 48 h, 1 µM, compound concentration 1 uM, replicate 1
[10] = 48 h, 1 µM, compound concentration 1 uM, replicate 2
[11] = 48 h, 10 µM, compound concentration 10 uM, replicate 1
[12] = 48 h, 10 µM, compound concentration 10 uM, replicate 2

## CC(C)Oc1ccccc1C(=O)Nc1ccccc1C(=O)Nc1cccc(S(=O)(=O)C(F)(F)F)c1
[1]
  Population Apoptotic (%): 64%
  Population Fragmented Nuclei (%): 10%
  Population Healthy Nuclei (%): 41%
  Population Hoechst High Intensity Objects (%): 14%
  Population Membrane Permeable-Phenotype (%): 3%
  Population Mitochondria Different-Phenotype (%): 90%
  Population Mitotic Cells (%): 35%
  Population Normal (%): 85%
  Population Pyknosed Nuclei (%): 47%
  Population Tubulin-Different-Phenotype (%): 77%
  Total Cell Count: 237
[2]
  Population Apoptotic (%): 34%
  Population Fragmented Nuclei (%): 7%
  Population Healthy Nuclei (%): 37%
  Population Hoechst High Intensity Objects (%): 6%
  Population Membrane Permeable-Phenotype (%): 8%
  Population Mitochondria Different-Phenotype (%): 58%
  Population Mitotic Cells (%): 65%
  Population Normal (%): 93%
  Population Pyknosed Nuclei (%): 55%
  Population Tubulin-Different-Phenotype (%): 76%
  Total Cell Count: 214
[3]
  Population Fragmented Nuclei (%): 11%
  Population Healthy Nuclei (%): 31%
  Population Hoechst High Intensity Objects (%): 13%
  Population Membrane Permeable-Phenotype (%): 6%
  Population Mitochondria Different-Phenotype (%): 91%
  Population Mitotic Cells (%): 34%
  Population Normal (%): 87%
  Population Pyknosed Nuclei (%): 57%
  Population Tubulin-Different-Phenotype (%): 87%
  Total Cell Count: 300
[4]
  Population Apoptotic (%): 66%
  Population Fragmented Nuclei (%): 7%
  Population Healthy Nuclei (%): 21%
  Population Hoechst High Intensity Objects (%): 4%
  Population Membrane Permeable-Phenotype (%): 9%
  Population Mitochondria Different-Phenotype (%): 71%
  Population Mitotic Cells (%): 33%
  Population Normal (%): 95%
  Population Pyknosed Nuclei (%): 71%
  Population Tubulin-Different-Phenotype (%): 83%
  Total Cell Count: 206
[5]
  Population Apoptotic (%): 64%
  Population Fragmented Nuclei (%): 16%
  Population Healthy Nuclei (%): 44%
  Population Hoechst High Intensity Objects (%): 14%
  Population Membrane Permeable-Phenotype (%): 0%
  Population Mitochondria Different-Phenotype (%): 90%
  Population Mitotic Cells (%): 35%
  Population Normal (%): 85%
  Population Pyknosed Nuclei (%): 38%
  Population Tubulin-Different-Phenotype (%): 67%
  Total Cell Count: 263
[6]
  Population Apoptotic (%): 42%
  Population Fragmented Nuclei (%): 8%
  Population Healthy Nuclei (%): 50%
  Population Hoechst High Intensity Objects (%): 3%
  Population Membrane Permeable-Phenotype (%): 3%
  Population Mitochondria Different-Phenotype (%): 66%
  Population Mitotic Cells (%): 58%
  Population Normal (%): 96%
  Population Pyknosed Nuclei (%): 41%
  Population Tubulin-Different-Phenotype (%): 83%
  Total Cell Count: 253
[7]
  Population Apoptotic (%): 61%
  Population Fragmented Nuclei (%): 18%
  Population Healthy Nuclei (%): 31%
  Population Hoechst High Intensity Objects (%): 11%
  Population Membrane Permeable-Phenotype (%): 4%
  Population Mitochondria Different-Phenotype (%): 94%
  Population Mitotic Cells (%): 38%
  Population Normal (%): 88%
  Population Pyknosed Nuclei (%): 49%
  Population Tubulin-Different-Phenotype (%): 77%
  Total Cell Count: 332
[8]
  Population Apoptotic (%): 78%
  Population Fragmented Nuclei (%): 7%
  Population Healthy Nuclei (%): 25%
  Population Hoechst High Intensity Objects (%): 3%
  Population Membrane Permeable-Phenotype (%): 9%
  Population Mitochondria Different-Phenotype (%): 84%
  Population Mitotic Cells (%): 21%
  Population Normal (%): 96%
  Population Pyknosed Nuclei (%): 67%
  Population Tubulin-Different-Phenotype (%): 81%
  Total Cell Count: 217
[9]
  Population Apoptotic (%): 63%
  Population Fragmented Nuclei (%): 19%
  Population Healthy Nuclei (%): 43%
  Population Hoechst High Intensity Objects (%): 16%
  Population Membrane Permeable-Phenotype (%): 2%
  Population Mitochondria Different-Phenotype (%): 66%
  Population Mitotic Cells (%): 36%
  Population Normal (%): 83%
  Population Pyknosed Nuclei (%): 36%
  Population Tubulin-Different-Phenotype (%): 50%
  Total Cell Count: 286
[10]
  Population Apoptotic (%): 25%
  Population Fragmented Nuclei (%): 6%
  Population Healthy Nuclei (%): 73%
  Population Hoechst High Intensity Objects (%): 5%
  Population Membrane Permeable-Phenotype (%): 3%
  Population Mitochondria Different-Phenotype (%): 46%
  Population Mitotic Cells (%): 74%
  Population Normal (%): 94%
  Population Pyknosed Nuclei (%): 19%
  Population Tubulin-Different-Phenotype (%): 74%
  Total Cell Count: 393
[11]
  Population Apoptotic (%): 59%
  Population Fragmented Nuclei (%): 35%
  Population Healthy Nuclei (%): 30%
  Population Hoechst High Intensity Objects (%): 13%
  Population Membrane Permeable-Phenotype (%): 3%
  Population Mitochondria Different-Phenotype (%): 89%
  Population Mitotic Cells (%): 40%
  Population Normal (%): 86%
  Population Pyknosed Nuclei (%): 34%
  Population Tubulin-Different-Phenotype (%): 50%
  Total Cell Count: 401
[12]
  Population Apoptotic (%): 58%
  Population Fragmented Nuclei (%): 16%
  Population Healthy Nuclei (%): 26%
  Population Hoechst High Intensity Objects (%): 5%
  Population Membrane Permeable-Phenotype (%): 15%
  Population Mitochondria Different-Phenotype (%): 64%
  Population Mitotic Cells (%): 41%
  Population Normal (%): 94%
  Population Pyknosed Nuclei (%): 56%
  Population Tubulin-Different-Phenotype (%): 79%
  Total Cell Count: 251

## CNC(=O)Nc1ccc(-c2nc(N3CC4CCC(C3)O4)c3cnn(C4CCC5(CC4)OCCO5)c3n2)cc1
[1]
  Population Apoptotic (%): 55%
  Population Fragmented Nuclei (%): 24%
  Population Healthy Nuclei (%): 6%
  Population Hoechst High Intensity Objects (%): 20%
  Population Membrane Permeable-Phenotype (%): 0%
  Population Mitochondria Different-Phenotype (%): 75%
  Population Mitotic Cells (%): 44%
  Population Normal (%): 79%
  Population Pyknosed Nuclei (%): 68%
  Population Tubulin-Different-Phenotype (%): 50%
  Total Cell Count: 149
[2]
  Population Apoptotic (%): 23%
  Population Fragmented Nuclei (%): 9%
  Population Healthy Nuclei (%): 26%
  Population Hoechst High Intensity Objects (%): 10%
  Population Membrane Permeable-Phenotype (%): 8%
  Population Mitochondria Different-Phenotype (%): 32%
  Population Mitotic Cells (%): 76%
  Population Normal (%): 89%
  Population Pyknosed Nuclei (%): 64%
  Population Tubulin-Different-Phenotype (%): 24%
  Total Cell Count: 155
[3]
  Population Apoptotic (%): 76%
  Population Fragmented Nuclei (%): 18%
  Population Healthy Nuclei (%): 7%
  Population Hoechst High Intensity Objects (%): 26%
  Population Membrane Permeable-Phenotype (%): 11%
  Population Mitochondria Different-Phenotype (%): 88%
  Population Mitotic Cells (%): 23%
  Population Normal (%): 73%
  Population Pyknosed Nuclei (%): 73%
  Population Tubulin-Different-Phenotype (%): 88%
  Total Cell Count: 167
[4]
  Population Apoptotic (%): 56%
  Population Fragmented Nuclei (%): 8%
  Population Healthy Nuclei (%): 8%
  Population Hoechst High Intensity Objects (%): 7%
  Population Membrane Permeable-Phenotype (%): 6%
  Population Mitochondria Different-Phenotype (%): 100%
  Population Mitotic Cells (%): 43%
  Population Normal (%): 92%
  Population Pyknosed Nuclei (%): 82%
  Population Tubulin-Different-Phenotype (%): 100%
  Total Cell Count: 182
[5]
  Population Apoptotic (%): 68%
  Population Fragmented Nuclei (%): 32%
  Population Healthy Nuclei (%): 5%
  Population Hoechst High Intensity Objects (%): 29%
  Population Membrane Permeable-Phenotype (%): 16%
  Population Mitochondria Different-Phenotype (%): 66%
  Population Mitotic Cells (%): 31%
  Population Normal (%): 70%
  Population Pyknosed Nuclei (%): 61%
  Population Tubulin-Different-Phenotype (%): 16%
  Total Cell Count: 151
[6]
  Population Apoptotic (%): 21%
  Population Fragmented Nuclei (%): 12%
  Population Healthy Nuclei (%): 34%
  Population Hoechst High Intensity Objects (%): 10%
  Population Membrane Permeable-Phenotype (%): 8%
  Population Mitochondria Different-Phenotype (%): 35%
  Population Mitotic Cells (%): 78%
  Population Normal (%): 89%
  Population Pyknosed Nuclei (%): 53%
  Population Tubulin-Different-Phenotype (%): 20%
  Total Cell Count: 158
[7]
  Population Apoptotic (%): 81%
  Population Fragmented Nuclei (%): 23%
  Population Healthy Nuclei (%): 3%
  Population Hoechst High Intensity Objects (%): 27%
  Population Membrane Permeable-Phenotype (%): 25%
  Population Mitochondria Different-Phenotype (%): 75%
  Population Mitotic Cells (%): 18%
  Population Normal (%): 72%
  Population Pyknosed Nuclei (%): 73%
  Population Tubulin-Different-Phenotype (%): 75%
  Total Cell Count: 165
[8]
  Population Apoptotic (%): 68%
  Population Fragmented Nuclei (%): 10%
  Population Healthy Nuclei (%): 17%
  Population Hoechst High Intensity Objects (%): 11%
  Population Membrane Permeable-Phenotype (%): 17%
  Population Mitochondria Different-Phenotype (%): 85%
  Population Mitotic Cells (%): 31%
  Population Normal (%): 88%
  Population Pyknosed Nuclei (%): 72%
  Population Tubulin-Different-Phenotype (%): 96%
  Total Cell Count: 182
[9]
  Population Apoptotic (%): 62%
  Population Fragmented Nuclei (%): 46%
  Population Healthy Nuclei (%): 3%
  Population Hoechst High Intensity Objects (%): 33%
  Population Membrane Permeable-Phenotype (%): 0%
  Population Mitochondria Different-Phenotype (%): 66%
  Population Mitotic Cells (%): 37%
  Population Normal (%): 66%
  Population Pyknosed Nuclei (%): 50%
  Population Tubulin-Different-Phenotype (%): 33%
  Total Cell Count: 144
[10]
  Population Apoptotic (%): 34%
  Population Fragmented Nuclei (%): 13%
  Population Healthy Nuclei (%): 46%
  Population Hoechst High Intensity Objects (%): 11%
  Population Membrane Permeable-Phenotype (%): 1%
  Population Mitochondria Different-Phenotype (%): 50%
  Population Mitotic Cells (%): 65%
  Population Normal (%): 88%
  Population Pyknosed Nuclei (%): 40%
  Population Tubulin-Different-Phenotype (%): 61%
  Total Cell Count: 138
[11]
  Population Apoptotic (%): 84%
  Population Fragmented Nuclei (%): 35%
  Population Healthy Nuclei (%): 8%
  Population Hoechst High Intensity Objects (%): 23%
  Population Membrane Permeable-Phenotype (%): 11%
  Population Mitochondria Different-Phenotype (%): 100%
  Population Mitotic Cells (%): 15%
  Population Normal (%): 76%
  Population Pyknosed Nuclei (%): 56%
  Population Tubulin-Different-Phenotype (%): 100%
  Total Cell Count: 146
[12]
  Population Apoptotic (%): 65%
  Population Fragmented Nuclei (%): 8%
  Population Healthy Nuclei (%): 40%
  Population Hoechst High Intensity Objects (%): 8%
  Population Membrane Permeable-Phenotype (%): 1%
  Population Mitochondria Different-Phenotype (%): 83%
  Population Mitotic Cells (%): 34%
  Population Normal (%): 91%
  Population Pyknosed Nuclei (%): 51%
  Population Tubulin-Different-Phenotype (%): 90%
  Total Cell Count: 181
